Laboratory results as given in ChEMBL document CHEMBL1141713, “Bisphosphonate inhibitors of ATP-mediated HIV-1 reverse transcriptase catalyzed excision of chain-terminating 3'-azido, 3'-deoxythymidine: a QSAR investigation” (Bioorg Med Chem, 2008).
The source made the active and inactive calls. The rule behind the calls is not given here.

Columns and labels:
[1] = Inhibition of the ATP-mediated HIV1 reverse transcriptase D67N/K70R/T215F/K219Q mutant catalyzed 3'-azido, 3'-deoxythymidine excision from AZT-terminated DNA primers; design: species or system Human immunodeficiency virus 1
Method in brief: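 TAM-RT incubated with 5′-³²P-labeled 57/19 heteropolymeric DNA T/P whose 20 nt primer was chain-terminated with AZTMP (RT:T/P 4:1), in 50 mM Tris-HCl pH 8.0, 50 mM KCl, with or without varying bisphosphonate. Started with 10 mM MgCl₂ + 3.0 mM ATP, inorganic pyrophosphatase included. Timed aliquots quenched in formamide/EDTA dye. 20 nt and 19 nt excision product resolved on denaturing gel, quantified by phosphorimaging; IC₅₀.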

[2] = Toxicity against human MCF7 cells assessed as growth inhibition by broth microdilution method; assay type: cell-based
Method in brief: (§1)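 Cells grown in RPMI-1640 with 2mM L-glutamine and 10% FBS at 37°C, 5% CO₂. Seeded at 5,000 cells/well and exposed to compounds in half-log serial dilution, 316μM–10nM (100μM–10nM when the DMSO stock was used), for 4 days. Read-out by MTT, absorbance at 600nm. IC₅₀ fitted to a rectangular hyperbola with Imax fixed at 100%.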

[3] = Toxicity against human NCI-H460 cells assessed as growth inhibition by broth microdilution method; assay type: cell-based; method in brief: as §1
[4] = Toxicity against human SF268 cells assessed as growth inhibition by broth microdilution method; assay type: cell-based, SF-268; method in brief: as §1
[5] = tested on: Human immunodeficiency virus 1; assay: Inhibition of the ATP-mediated HIV1 reverse transcriptase D67N/K70R/T215F/K219Q mutant catalyzed DNA synthesis

Structure (SMILES)	IC50 [1] [µM]	pIC50 [1]	IC50 [2] [µM]	IC50 [3] [µM]	IC50 [4] [µM]	Activity [5]
O=P(O)(O)C(O)(C[n+]1ccccc1)P(=O)(O)O	302	3.5				
O=P(O)(O)C(Nc1cccc(CO)c1)P(=O)(O)O	7.9	5.1	> 300	> 300	> 300	inactive
O=P(O)(O)C(Nc1ccc(Cc2ccccc2)cc1)P(=O)(O)O	3.5	5.5	> 100	> 100	> 100	inactive
CCCCCCCCCCCC(O)(P(=O)(O)O)P(=O)(O)O	302	3.5				
O=P(O)(O)C(CNc1ccc(-c2ccccc2)cc1)P(=O)(O)O	4.6	5.3	84	95	95	inactive
O=P(O)(O)C(O)(Cc1cccc(-c2ccc(F)c(F)c2)c1)P(=O)(O)O	1	6	225	253	236	inactive
CCCCCCCc1ccc(NC(P(=O)(O)O)P(=O)(O)O)cc1	302	3.5				
COc1ccc(-c2cccc(CC(O)(P(=O)(O)O)P(=O)(O)O)c2)cc1	2.4	5.6	128	118	139	inactive
Nc1ccccc1CC(O)(P(=O)(O)O)P(=O)(O)O	38	4.4	205	187	186	inactive
O=P(O)(O)C(CNc1cccc(-c2ccccc2)c1)P(=O)(O)O	11.2	5	> 300	> 300	> 300	inactive
COCc1cccc(NC(P(=O)(O)O)P(=O)(O)O)c1	9.5	5	> 300	> 300	> 300	inactive
CCCCCCCCCC(O)(P(=O)(O)O)P(=O)(O)O	302	3.5				
O=P(O)(O)C(Nc1ccc(-c2ccccc2)cc1)P(=O)(O)O	302	3.5				
COc1ccc(-c2ccc(CC(O)(P(=O)(O)O)P(=O)(O)O)cc2)cc1	5.2	5.3				inactive
O=P(O)(O)C(O)(Cc1cccc(-c2ccc(Cl)cc2)c1)P(=O)(O)O	0.9	6.1	41	39	48	inactive
O=P(O)(O)C(O)(Cc1cccc(Oc2ccccc2)c1)P(=O)(O)O	3.3	5.5	188	212	176	inactive
O=P(O)(O)C(O)(Cc1cccc(-c2ccc(F)cc2)c1)P(=O)(O)O	1.9	5.7	173	175	224	inactive
O=P(O)(O)C(O)(Cc1cccc2ccccc12)P(=O)(O)O	1.3	5.9	259	248	225	inactive

Structure (SMILES)	IC50 [1] [µM]	pIC50 [1]	IC50 [2] [µM]	IC50 [3] [µM]	IC50 [4] [µM]	Activity [5]
NCCCCCC(O)(P(=O)(O)O)P(=O)(O)O [NERIDRONIC ACID]	302	3.5				
Cc1ccc(NC(P(=O)(O)O)P(=O)(O)O)cc1-c1ccccc1	5	5.3	296	301	297	inactive
O=P(O)(O)C(O)(Cc1ccc(-c2ccc(Cl)cc2)cc1)P(=O)(O)O	3.9	5.4	> 100	> 100	> 100	inactive
CN(C)c1ccccc1CC(O)(P(=O)(O)O)P(=O)(O)O	51.3	4.3	> 300	> 300	> 300	inactive
O=P(O)(O)C(O)(Cc1ccccc1)P(=O)(O)O	302	3.5				
O=P(O)(O)C(O)(Cc1ccc(-c2ccc(F)cc2)cc1)P(=O)(O)O	2.9	5.5	> 300	> 300	> 300	inactive
O=P(O)(O)C(O)(Cc1ccc(Cl)c(Cl)c1)P(=O)(O)O	0.5	6.3	213	241	208	inactive
CN(CCCc1ccccc1)CCC(O)(P(=O)(O)O)P(=O)(O)O	302	3.5				
O=P(O)(O)C(Nc1cccc(-c2ccccc2)c1)P(=O)(O)O	3.2	5.5	289	253	269	inactive
O=P(O)(O)C(Nc1cccc(-c2cc(F)cc(F)c2)c1)P(=O)(O)O	2.2	5.7	> 100	> 100	> 100	inactive
O=P(O)(O)C(Nc1cccc(Br)c1)P(=O)(O)O	1	6	> 300	> 300	> 300	inactive
CCCCCCCCC(O)(P(=O)(O)O)P(=O)(O)O	302	3.5				
O=P(O)(O)C(O)(Cc1cccc(-c2cc(F)ccc2F)c1)P(=O)(O)O	1.5	5.8	165	141	122	inactive
O=P(O)(O)C(Nc1cccc(-c2ccc(F)cc2F)c1)P(=O)(O)O	3.9	5.4	> 300	> 300	> 300	inactive
CCCCCCc1ccc(NC(P(=O)(O)O)P(=O)(O)O)cc1	302	3.5				
O=P(O)(O)C(Nc1cccc(-c2ccc(F)c(F)c2)c1)P(=O)(O)O	2.1	5.7	> 300	> 300	> 300	inactive
COc1cccc(CC(O)(P(=O)(O)O)P(=O)(O)O)c1	5.4	5.3	> 300	> 300	> 300	inactive
